# Calls of active or inactive are those of the source. The calls are words filed in the database; no cut-off is given here.
# How the values were obtained:
# [1] = test system: Vero; test: Cytotoxicity against african green monkey Vero cells; format: cell-based; details: Chlorocebus sabaeus
# [2] = test system: Cryptococcus neoformans; test: Antifungal activity against Cryptococcus neoformans ATCC 90113; format: functional
# Method in brief: (§1)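 Read-outs were MIC and MFC, in μg/mL. MFC is the lowest concentration that kills the fungus.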
# [3] = test system: Aspergillus fumigatus; test: Antifungal activity against Aspergillus fumigatus ATCC 90906; format: functional; method in brief: as §1
# [4] = test system: Candida albicans; test: Antifungal activity against Candida albicans ATCC 90028; format: functional; method in brief: as §1
# [5] = Selectivity index of IC50 for african green monkey Vero cells to MFC for Cryptococcus neoformans ATCC 90113; format: toxicity, cell-based; details: read-out: Selectivity Index
# Method in brief: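 The index is the Vero cell cytotoxicity IC50 divided by the MFC against C. neoformans.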
# [6] = test system: Candida albicans; test: Antifungal activity against Candida albicans ATCC 90028 at 20 ug/ml; format: functional, organism-based
# [7] = test system: Aspergillus fumigatus; test: Antifungal activity against Aspergillus fumigatus ATCC 90906 at 20 ug/ml; format: functional, organism-based
# [8] = test system: Candida albicans; test: Antifungal activity against amphotericin-B-resistant Candida albicans ATCC 200955; format: functional
# [9] = test system: Aspergillus niger; test: Antifungal activity against Aspergillus niger ATCC 16404 at 5 ug/ml; format: functional, organism-based
# [10] = test system: Aspergillus fumigatus; test: Antifungal activity against Aspergillus fumigatus ATCC 13073; format: functional
# Method in brief: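 Panel of 23 fungal strains assayed by the group's previously published protocol. Read-outs in μg/mL are the MIC and the MFC, the lowest concentration that kills the fungus. The highest concentration tested was 160 μg/mL, or 5 μg/mL for some agents.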
# [11] = test system: Candida albicans; test: Antifungal activity against fluconazole-resistant Candida albicans isolate 17 isolated from AIDS patient; format: functional
# [12] = test system: Cryptococcus bacillisporus; test: Antifungal activity against fluconazole-resistant Cryptococcus gattii ATCC 32609; format: functional
# [13] = test system: Cryptococcus neoformans; test: Antifungal activity against Cryptococcus neoformans ATCC 66031; format: functional
# [14] = test system: Aspergillus flavus; test: Antifungal activity against Aspergillus flavus ATCC 204304; format: functional
# Method in brief: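 Panel of 23 fungal strains assayed by the group's previously published protocol. Read-outs in μg/mL are the MIC and the MFC, the lowest concentration that kills the fungus.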
# [15] = test system: Candida tropicalis; test: Antifungal activity against Candida tropicalis ATCC 750 at 160 ug/ml; format: functional, organism-based
# [16] = test system: Candida albicans; test: Antifungal activity against Candida albicans ATCC 90028 at 160 ug/ml; format: functional, organism-based
# [17] = test system: Candida albicans; test: Antifungal activity against Candida albicans ATCC 14053; format: functional; method in brief: as §1
# [18] = test system: Candida parapsilosis; test: Antifungal activity against Candida parapsilosis ATCC 22019; format: functional; details: Lodderomyces parapsilosis
# [19] = test system: Nakaseomyces glabratus; test: Antifungal activity against intrinsically fluconazole-resistant Candida glabrata ATCC 90030; format: functional
# [20] = test system: Pichia kudriavzevii; test: Antifungal activity against intrinsically fluconazole-resistant Candida krusei ATCC 6258; format: functional
# [21] = test system: Candida parapsilosis; test: Antifungal activity against Candida parapsilosis ATCC 22019 at 160 ug/ml; format: functional, organism-based
# [22] = test system: Candida tropicalis; test: Antifungal activity against Candida tropicalis ATCC 750; format: functional
# [23] = test system: Candida albicans; test: Antifungal activity against amphotericin-B-resistant Candida albicans ATCC 200955 at 160 ug/ml; format: functional, organism-based
# [24] = test system: Aspergillus niger; test: Antifungal activity against Aspergillus niger ATCC 16404 at 160 ug/ml; format: functional, organism-based
# [25] = test system: Candida albicans; test: Antifungal activity against Candida albicans ATCC 32354; format: functional
# [26] = test system: Nakaseomyces glabratus; test: Antifungal activity against intrinsically fluconazole-resistant Candida glabrata ATCC 90030 at 160 ug/ml; format: functional, organism-based
# [27] = test system: Candida albicans; test: Antifungal activity against Candida albicans ATCC 60193; format: functional
# [28] = test system: Aspergillus fumigatus; test: Antifungal activity against Aspergillus fumigatus ATCC 204305 at 160 ug/ml; format: functional, organism-based
# [29] = test system: Candida albicans; test: Antifungal activity against fluconazole-resistant Candida albicans isolate 1 isolated from AIDS patient; format: functional
# [30] = test system: Candida albicans; test: Antifungal activity against fluconazole-resistant Candida albicans isolate 1 isolated from AIDS patient at 160 ug/ml; format: functional, organism-based
# [31] = test system: Candida albicans; test: Antifungal activity against Candida albicans ATCC 60193 at 160 ug/ml; format: functional, organism-based
# [32] = test system: Aspergillus fumigatus; test: Antifungal activity against Aspergillus fumigatus ATCC 90906 at 160 ug/ml; format: functional, organism-based
# [33] = test system: Candida albicans; test: Antifungal activity against Candida albicans ATCC 32354 at 160 ug/ml; format: functional, organism-based
# [34] = test system: Aspergillus flavus; test: Antifungal activity against Aspergillus flavus ATCC 204304 at 160 ug/ml; format: functional, organism-based
# [35] = test system: Aspergillus fumigatus; test: Antifungal activity against Aspergillus fumigatus ATCC 13073 at 160 ug/ml; format: functional, organism-based
# [36] = test system: Candida albicans; test: Antifungal activity against Candida albicans ATCC 14053 at 160 ug/ml; format: functional, organism-based
# [37] = test system: Candida albicans; test: Antifungal activity against fluconazole-resistant Candida albicans isolate 17 isolated from AIDS patient at 160 ug/ml; format: functional, organism-based
# [38] = test system: Aspergillus fumigatus; test: Antifungal activity against Aspergillus fumigatus ATCC 204305; format: functional
# [39] = test system: Cryptococcus neoformans; test: Antifungal activity against Cryptococcus neoformans ATCC 90113 at 20 ug/ml; format: functional, organism-based
smiles,measurement,setting,value
CCCCCCCCCCCCC1(O)C=CC2=[N+](C)CCCN21.[I-] (centres undefined),IC50,[1],18.3 µg/mL
same,MFC,[2],0.63 µg/mL
same,MIC,[2],0.63 µg/mL
same,MFC,[3],10 µg/mL
same,MIC,[3],5 µg/mL
same,MFC,[4],10 µg/mL
same,MIC,[4],7.5 µg/mL
same,selectivity ratio,[5],29
CCCCCCCCCCCCCCCCC1(O)C=CC2=[N+](C)CCCN21.[I-] (centres undefined),IC50,[1],16 µg/mL
same,MFC,[2],1.25 µg/mL
same,MIC,[2],1.25 µg/mL
same,MFC,[3],5 µg/mL
same,MIC,[3],5 µg/mL
same,MFC,[4],2.5 µg/mL
same,MIC,[4],2.5 µg/mL
same,selectivity ratio,[5],13
CCCCCCCCCCC1(O)C=CC2=[N+](C)CCCN21.[I-] (centres undefined),IC50,[1],21.3 µg/mL
same,MFC,[2],10 µg/mL
same,MIC,[2],10 µg/mL
same,Activity,[6],inactive
same,MIC,[4],20 µg/mL
same,Activity,[7],inactive
same,selectivity ratio,[5],2
C[C@@H]1[C@H](O)[C@@H](C)/C=C/C=C/C=C/C=C/C=C/C=C/C=C/[C@H](O[C@@H]2O[C@H](C)[C@@H](O)[C@H](N)[C@@H]2O)C[C@@H]2O[C@](O)(C[C@@H](O)C[C@@H](O)[C@H](O)CC[C@@H](O)C[C@@H](O)CC(=O)O[C@H]1C)C[C@H](O)[C@H]2C(=O)O [AMPHOTERICIN B],IC50,[1],4.7 µg/mL
same,MIC,[8],1.88 µg/mL
same,Activity,[9],inactive
same,MFC,[10],10 µg/mL
same,MIC,[10],1.5 µg/mL
same,MIC,[11],0.94 µg/mL
same,MFC,[12],0.57 µg/mL
same,MIC,[12],0.57 µg/mL
same,MFC,[13],0.31 µg/mL
same,MIC,[13],0.16 µg/mL
same,MFC,[14],5 µg/mL
OC(Cn1cncn1)(Cn1cncn1)c1ccc(F)cc1F [FLUCONAZOLE],Activity,[15],inactive
same,Activity,[16],inactive
same,MFC,[2],25 µg/mL
same,MIC,[2],9.38 µg/mL
same,MIC,[17],0.25 µg/mL
same,MIC,[18],2.8 µg/mL
same,MIC,[19],45 µg/mL
same,MFC,[20],80 µg/mL
same,MIC,[20],45 µg/mL
same,Activity,[21],inactive
same,MIC,[22],13.1 µg/mL
same,Activity,[23],inactive
same,MIC,[8],0.35 µg/mL
same,Activity,[24],inactive
same,MIC,[25],0.94 µg/mL
same,Activity,[26],inactive
same,MIC,[27],0.2 µg/mL
same,Activity,[28],inactive
same,MIC,[29],10.4 µg/mL
same,MFC,[12],50 µg/mL
same,MIC,[12],50 µg/mL
same,MIC,[4],0.51 µg/mL
same,Activity,[30],inactive
same,Activity,[31],inactive
same,MFC,[13],12.5 µg/mL
same,MIC,[13],3.91 µg/mL
same,Activity,[32],inactive
same,Activity,[33],inactive
same,Activity,[34],inactive
same,Activity,[35],inactive
same,Activity,[36],inactive
same,Activity,[37],inactive
CCCCCCCCCCCCCCC1(O)C=CC2=[N+](C)CCCN21.[I-] (centres undefined),IC50,[1],16.5 µg/mL
same,MFC,[2],0.31 µg/mL
same,MIC,[2],0.31 µg/mL
same,MIC,[17],1.88 µg/mL
same,MFC,[3],5 µg/mL
same,MIC,[3],1.88 µg/mL
same,MFC,[25],10 µg/mL
same,MFC,[11],2.5 µg/mL
same,MIC,[29],1.25 µg/mL
same,MFC,[12],0.63 µg/mL
same,MIC,[12],0.63 µg/mL
same,MIC,[4],1.88 µg/mL
same,MFC,[13],0.31 µg/mL
same,MIC,[13],0.23 µg/mL
same,MFC,[38],10 µg/mL
same,selectivity ratio,[5],53
CCCCCCC1(O)C=CC2=[N+](C)CCCN21.[I-] (centres undefined),IC50,[1],> 25 µg/mL
same,Activity,[6],inactive
same,Activity,[7],inactive
same,Activity,[39],inactive
CCCCCCCCCCCCCCCCCCC1(O)C=CC2=[N+](C)CCCN21.[I-] (centres undefined),IC50,[1],12.3 µg/mL
same,MFC,[2],1.97 µg/mL
same,MIC,[2],1.61 µg/mL
same,MIC,[3],10 µg/mL
same,MFC,[4],2.5 µg/mL
same,MIC,[4],2.5 µg/mL
same,Activity,[7],inactive
same,selectivity ratio,[5],6
